How the values were obtained:
L1210 [1] = test: Compound was tested for its ability to inhibit L1210 cell growth after 72 hr at 1000 uM concentration; type: functional; settings: Mus musculus, L1210, 72 h
Method in brief: (§1)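 L1210 cells are grown as stationary suspension cultures in Fishers medium with 10% heat-inactivated horse serum. Drug exposure is continuous for 72 h. Cell number is counted with a Coulter counter. Percent inhibition is calculated against untreated control cultures.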

L1210 [2] = test: Compound was tested for its ability to inhibit L1210 cell growth after 72 hr at 100 uM concentration; type: functional; settings: Mus musculus, L1210, 72 h; method in brief: as §1
L1210 [3] = test: Compound was tested for its ability to inhibit L1210 cell growth after 72 hr at 0.03 uM concentration; type: functional; settings: Mus musculus, L1210, 72 h; method in brief: as §1
[4] = biological target: T1, Uridine-cytidine kinase 1 (Mus musculus) (UniProt P52623); test: Inhibition of uridine kinase from L1210 cells was evaluated by measuring the retention of phosphorylated product on DE81 filter papers at 100 uM; type: functional, cell-based
T1 sequence (whole entry): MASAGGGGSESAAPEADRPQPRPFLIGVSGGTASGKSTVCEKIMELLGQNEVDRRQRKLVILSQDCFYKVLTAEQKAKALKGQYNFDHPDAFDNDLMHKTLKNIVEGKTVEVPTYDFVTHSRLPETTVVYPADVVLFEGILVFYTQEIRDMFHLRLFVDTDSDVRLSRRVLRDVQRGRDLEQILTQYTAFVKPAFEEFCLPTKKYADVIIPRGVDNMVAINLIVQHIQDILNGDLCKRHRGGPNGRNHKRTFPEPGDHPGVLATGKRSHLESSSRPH

[5] = biological target: T1, Uridine-cytidine kinase 1 (Mus musculus); test: Inhibition of uridine kinase from L1210 cells was evaluated by measuring the retention of phosphorylated product on DE81 filter papers at 1000 uM; type: functional, cell-based
[6] = biological target: T2, Uridine-cytidine kinase 1 (Mus musculus, UniProt P52623); test: Binding affinity to uridine kinase from L1210. was determined from the dixon plot
T2 sequence (P52623 whole entry): T1 sequence (whole entry)
Method in brief: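 Uridine kinase from L1210 cells. Uridine is used at 10, 40 and 200 μM, with inhibitor at 1, 0.5, 0.2 and 0.1 mM. Ki is taken from Dixon plots.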

L1210 [7] = test: Compound was tested for its ability to inhibit L1210 cell growth after 72 hr at 500 uM concentration; type: functional; settings: Mus musculus, L1210, 72 h; method in brief: as §1

Compound `Nc1ccn([C@@H]2C=C(CO)[C@@H](O)[C@H]2O)c(=O)n1` has an inhibition at 1000 µM (L1210 [1]) of 99%, an inhibition at 100 µM (L1210 [2]) of 99% and an inhibition at 0.03 µM (L1210 [3]) of 58%. It also gave an inhibition [4] of 57%, an inhibition [5] of 89% and a Ki [6] of 60 µM. The inhibition at 500 µM (L1210 [7]) was 96%.
Compound `O=c1ccn([C@@H]2C=C(CO)[C@@H](O)[C@H]2O)c(=O)[nH]1` has an inhibition at 1000 µM (L1210 [1]) of 36%, an inhibition at 100 µM (L1210 [2]) of 2% and an inhibition [4] of 35%. It also gave an inhibition [5] of 78% and an inhibition at 500 µM (L1210 [7]) of 12%.
